# Most compounds without a hit are left out; they make up all but 1.4% or so of the library.
# FXIa inh 1536 – inhibitors of human coagulation factor XIa | P03951 | purified FXIa, Boc-Glu-Ala-Arg-AMC fluorogenic substrate | inhibition, % at 5 µM | 220,000 tested, 0.14% active | AID 798;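 active means inhibition of at least 40%; inactive means inhibition below 40%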;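 further: fluorescence of freed AMC excited at 355 nm; 0% = enzyme without compound and 100% = no enzyme blank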
# Calpain2 inh – blocks pig calpain II enzyme activity | 220,000 tested, 0.37% active | purified calpain II, fluorogenic peptide substrate, 30 min | AID 1236 | inhibition, % at 16 µM;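 active means inhibition above about 50%, limit read from the data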
# FXIIa inh – inhibitors of human coagulation factor XIIa; P00748; purified FXIIa, Boc-QGR-AMC fluorogenic substrate, 2 h; inhibition, % at 5 µM; 220,000 tested, 0.3% active; in the data active means inhibition above about 40%;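 further: 0% = enzyme with no compound and 100% = blank without enzyme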
# KLK5 inh – inhibitors of human kallikrein 5; 210,000 tested, 0.59% active; AID 873; inhibition, % at 5 µM; Q9Y337; recombinant hK5, fluorogenic AMC substrate cleavage;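 active means inhibition of 40% or more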;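 further: 0% = enzyme controls without compound and 100% = no-enzyme blanks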
# Target sequence (Q9Y337 67-293 limits assumed): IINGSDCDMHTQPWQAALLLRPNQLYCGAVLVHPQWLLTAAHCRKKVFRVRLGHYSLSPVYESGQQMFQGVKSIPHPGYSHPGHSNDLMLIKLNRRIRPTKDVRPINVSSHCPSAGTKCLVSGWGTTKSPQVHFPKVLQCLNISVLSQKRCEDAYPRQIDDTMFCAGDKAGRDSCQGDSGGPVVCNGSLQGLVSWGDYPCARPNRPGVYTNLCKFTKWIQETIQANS
# thrombin 1536 – inhibitors of human thrombin; alpha-thrombin, Boc-VPR-AMC fluorogenic substrate cleavage; 220,000 tested, 0.26% active; P00734; inhibition, % at 5 µM;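 active means inhibition at or above 40%; inactive means inhibition below 40%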;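 further: 0% = enzyme with no compound and 100% = wells without enzyme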
#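 Material: human alpha-thrombin protein. Incubation: reaction at ambient temperature. Technique: fluorescence of released AMC, ex 355 nm, em 460 nm. Control set: no-compound enzyme wells and no-enzyme blanks. Also added: Boc-VPR-AMC substrate, 15 µM final. Buffer or medium: pH 7.5 Tris (50 mM) with NaCl 150 mM, Tween 20 0.05%.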
# An asterisk follows results filed as active; i = inactive; · = no result given.
SMILES,FXIa inh 1536,Calpain2 inh,FXIIa inh,KLK5 inh,thrombin 1536
Nn1c(SCC(=O)Nc2ccc(F)cc2F)nnc1-c1cccnc1,9.8,-2.4,33.8,41.0*,34.0
O=C(Nc1cc(Sc2ccccn2)cc([N+](=O)[O-])c1)c1cccc(F)c1,7.5,53.2*,8.1,-18.2,-4.3
CCCc1cc(C(=O)Nc2cccnc2)no1,4.2,6.0,7.4,-16.9,-4.9
CCOc1c(Cl)cc(C(=O)Nc2cccc(C(=O)O)c2)cc1Cl,0.2,3.8,9.8,3.7,-6.5
COc1cccc(Nc2ccc(Nc3cccc(OC)c3)nn2)c1,9.3,24.4,6.6,53.2*,15.1
Cc1ccc(NC(=O)CSCC(N)=O)cc1C,8.9,0.8,41.9*,41.9*,10.8
Cc1ccc(-c2cnc(NC(=O)c3cccc(Br)c3)s2)c(C)c1,5.3,-11.0,8.8,1.7,-2.7
COc1ccc(/C=C(\NC(=O)c2ccccc2Cl)C(=O)NCCCC(=O)O)cc1,-5.9,51.9*,6.2,-7.3,1.0
CCOC(=O)CNC(=O)c1cc(OC)cc(OC)c1,7.4,-28.2,3.7,2.9,-1.1
Cc1noc(C)c1CS(=O)(=O)c1ccc([N+](=O)[O-])cc1,-1.1,-7.8,4.1,·,-0.8
C(/C=C/c1ccccc1)=N/N1CCN(c2ccccc2)CC1,1.6,-21.6,18.7,-2.4,-1.4
CCOC(=O)c1sc2ccc(S(=O)(=O)N3CCOCC3)cc2c1N,4.8,-59.5,10.2,55.6*,38.5
Cc1c(-c2cccs2)[n+](=O)c2c(n1[O-])CCC2,17.1,13.9,34.3,60.3*,40.1*
C/C(=N\NC(=O)Cn1nc(C)c([N+](=O)[O-])c1C)c1ccco1,2.2,-8.3,12.5,2.6,-1.6
O=C(NC1CCCc2ccccc21)C1CCN(S(=O)(=O)c2ccccc2)CC1 (stereo unspecified),9.8,30.5,19.1,7.0,17.6
CCOc1ccc(CCNC(=O)c2cc3ccccn3n2)cc1OCC,7.2,7.4,9.3,59.5*,9.3
O=C(O)c1cc(N/N=C/C=C/c2ccccc2)ccc1Cl,0.4,-66.8,9.0,4.2,3.6
O=C(Nc1cccc(F)c1)c1ccc(Cn2cc([N+](=O)[O-])cn2)o1,-1.2,10.2,17.2,26.2,24.8
CCCCCCCCCCn1c2c(c(=N)c3c1CCC3)CCC2,0.6,54.3*,1.3,-2.6,-2.7
O=C(NCc1ccco1)C1CCN(C(=O)c2cc3sccc3n2Cc2ccc(Cl)cc2)CC1,-2.4,56.6*,13.3,0.7,4.8
CCC(=O)n1nc(-c2ccc(Cl)cc2)nc1NCc1ccccc1,4.2,-8.0,13.6,-8.6,70.5*
COc1ccc(C2CC(=O)C(C(c3ccc(O)cc3)C3C(=O)CC(c4ccc(OC)cc4)CC3=O)C(=O)C2)cc1 (stereo unspecified),26.3,2.2,45.1*,50.0*,33.8
O=C(Nc1ccccc1N1CCOCC1)c1ccc2nc[nH]c2c1,5.4,-8.5,11.7,14.4,56.5*
CCCC1=NN(C(=O)Cc2ccc([N+](=O)[O-])cc2)C(O)(C(F)(F)F)C1 (stereo unspecified),-6.6,18.3,-3.6,-22.8,-1.9
COc1ccccc1NC(=O)c1cc2n(n1)C(C(F)(F)F)CC(c1ccc3c(c1)OCO3)N2 (stereo unspecified),-11.2,-96.7,-3.3,-9.8,3.2
SMILES,FXIa inh 1536,Calpain2 inh,FXIIa inh,KLK5 inh,thrombin 1536
Cc1ccc(NC(=O)COC(=O)C2CSC3(C)CCC(=O)N23)cc1S(=O)(=O)N1CCOCC1 (stereo unspecified),0.3,-37.0,9.9,4.2,-3.2
O=[N+]([O-])c1ccc(OCC(O)CN2CCN(c3ccccc3F)CC2)cc1 (stereo unspecified),-4.0,57.3*,7.1,-3.8,-9.2
Cc1cc(C)n(-c2ccc(C(=O)N3CCC(CO)(Cc4ccccc4)CC3)cc2)n1,2.0,-7.4,7.0,5.4,-8.2
O=C(NNc1cc(N2CCOCC2)nc(N2CCOCC2)n1)c1ccc([N+](=O)[O-])cc1,30.6,28.2,22.2,68.3*,2.5
Cn1c(-c2ccccc2)c(C=O)c2ccccc21,0.0,1.0,11.3,6.3,-9.0
COc1ccc(NC(=O)c2nc3nc(C)cc(C(F)F)n3n2)cc1OC,-5.6,-6.0,7.2,-11.6,-6.8
N#C/C(=C\Nc1ccc(Cl)cc1)S(=O)(=O)c1ccccn1,-9.2,-9.2,6.2,-7.7,0.6
COc1ccccc1OCC(O)CN1C(=O)NC(C)(C)C1=O (stereo unspecified),3.0,3.6,19.4,63.7*,15.0
COc1ccc(CN2C(=O)c3ccccc3C2C(=O)NC2CCCCCC2)c(OC)c1 (stereo unspecified),30.9,13.3,32.5,22.0,47.5*
CCCCCCCCn1c2c(c(=N)c3ccccc31)CCC2,-3.0,49.0,6.5,3.7,-10.1

# Assay outcomes deposited in PubChem BioAssay by several laboratories.
